An excerpt weighted towards active compounds, which were near 1.7% of everything screened.
STEP inh = blocks human striatal-enriched tyrosine phosphatase | 360,000 tested, 0.25% active | AID 588621 | inhibition, % at 20 µM | recombinant STEP, OMFP fluorogenic substrate, fluorescence;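 active = inhibition at 20 µM, scaled per plate between control wells, above about 37%, limit read from the data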;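 note: 0% = DMSO with enzyme and substrate and 100% = substrate only without enzyme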
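Measure: Control-normalized % inhibition with plate pattern correction | Test system: STEP phosphatase, cell-free reaction | Medium: pH 6.0 Bis-Tris with DTT and Tween 20 | Technique: Fluorescence, 480/540 nm | Times: Reaction 20 min, ambient temperature | Doses: Single compound dose of 20 µM, 1% DMSO final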
DNMT1 inh = blocks human DNA methyltransferase DNMT1. DNMT1 molecular beacon, Hinp1I cleavage, fluorescence. inhibition (reported as % activation of signal), % at 10 µM. 360,000 tested, 0.83% active; in the data active = inhibition above about 50%
LMPTP block = blocks human LMPTP phosphatase. inhibition, % at 20 µM. recombinant LMPTP-A, OMFP fluorogenic substrate, fluorescence intensity. 360,000 tested, 0.22% active. P24666;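 active = compounds that cut the enzyme signal by at least half of the control window in the single-dose screen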;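 note: plate controls were DMSO wells with enzyme plus substrate for no effect and substrate without enzyme for full effect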
Target sequence (P24666 whole entry, looked up): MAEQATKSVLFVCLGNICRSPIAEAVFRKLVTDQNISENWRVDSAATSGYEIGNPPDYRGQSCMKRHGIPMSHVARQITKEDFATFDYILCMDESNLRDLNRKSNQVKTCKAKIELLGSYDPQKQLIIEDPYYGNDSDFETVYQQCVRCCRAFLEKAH
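Test system – LMPTP-A phosphatase enzyme · Quantity – 0.625 nM LMPTP-A final · Reagent – OMFP substrate, 400 µM final · Dosing – one test concentration per compound, 20 µM, with 3% DMSO overall · Timing – 50 min enzyme reaction at room temperature, protected from light · Detection – fluorescence intensity · Controls – substrate-only low control, DMSO enzyme-plus-substrate high control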
SUMO1 PPI mod = SUMO1-SIM interaction modulation; P63165; SUMO1 binding to a labelled peptide, TR-FRET, 1 h; inhibition, % at 20 µM; 360,000 tested, 0.33% active; AID 602429; in the data active = inhibition above about 37%
Target sequence (P63165 whole entry, looked up): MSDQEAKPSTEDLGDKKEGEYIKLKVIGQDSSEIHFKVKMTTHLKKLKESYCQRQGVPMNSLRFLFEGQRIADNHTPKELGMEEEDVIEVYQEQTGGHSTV
Scp1 inh = inhibitors of human Scp-1 phosphatase. Q9GZU7. Recombinant Scp1, phosphopeptide, malachite green phosphate absorbance. inhibition, % at 20 µM. 340,000 tested, 0.88% active;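 active = inhibition above about 50% at 20 µM, limit read from the data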;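 note: plate controls were DMSO wells with enzyme for no effect and wells lacking enzyme for full effect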
Target sequence (Q9GZU7 76-261 limits assumed): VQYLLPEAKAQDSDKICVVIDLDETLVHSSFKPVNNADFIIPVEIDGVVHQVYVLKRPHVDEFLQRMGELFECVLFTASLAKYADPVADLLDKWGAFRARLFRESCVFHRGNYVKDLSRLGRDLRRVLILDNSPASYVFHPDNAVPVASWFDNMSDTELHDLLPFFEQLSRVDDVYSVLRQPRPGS
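System: truncated SCP-1 phosphatase (76-261aa); medium: Tris acetate buffer pH 5.5 with MgCl2 and Tween-20; incubation: 45 min room-temperature reaction, 5 min colour, 30 min stabiliser; compound: single 20 µM dose, 1% DMSO; reagent: Phosphorylated 17-residue peptide substrate; read-out: % inhibition at 20 µM; technique: colorimetric free-phosphate detection, absorbance 630 nm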
Beacon interf DR = counter-screen for DNMT1 inhibitors: spectral interference, dose response. shares compounds with DNMT1 inh. molecular beacon fluorescence. IC50, µM. 200 tested, under 10 active; call rule not given here
DNMT1 inh conf = confirmation of human DNMT1 inhibitors; inhibition, % at 10 µM; AID 602385; 2,300 tested, 8% active; shares compounds with DNMT1 inh; DNMT1 molecular beacon HinP1I cleavage, fluorescence;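 active = average inhibition of at least 30% in the single-concentration confirmation test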
Beacon interf = beacon fluorescence artifact counter-screen. shares compounds with DNMT1 inh. DNMT1 molecular beacon spectral interference counterscreen, fluorescence 485/520. activation (fluorescence interference), % at 10 µM. 2,300 tested, 1% active;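 active = activation of at least 30% at 10 µM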;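 note: DNMT1 catalytic domain with a HinP1I cleavage step and a FAM/dabcyl DNA beacon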
* hit, by the source's call.

How did Cc1ccc(C2(C)NC(=O)N(CC(=O)N3c4ccccc4NC(=O)CC3C)C2=O)cc1 (stereo unspecified) do in these assays?
STEP inh: 0; DNMT1 inh: 5; LMPTP block: 0; SUMO1 PPI mod: -1; Scp1 inh: 3

What do the screens show for `CCOC(=O)NCc1ccc2c(c1)cc(C)n2C`?
STEP inh: 6; DNMT1 inh: -12; LMPTP block: 4; SUMO1 PPI mod: -28; Scp1 inh: -8

Results for C=CCC1NS(=O)(=O)OCC1C(C)C (stereo unspecified) ?
STEP inh: -2; DNMT1 inh: 50*; LMPTP block: 2; SUMO1 PPI mod: 3; Scp1 inh: 6; DNMT1 inh conf: 1; Beacon interf: 1

Results for CCOc1ccc(CCNC(=O)COC(=O)C2CC2)cc1OCC ?
STEP inh: 0; DNMT1 inh: -5; LMPTP block: -1; SUMO1 PPI mod: 3; Scp1 inh: -6

How did NC(=O)COc1ccc2oc(-c3ccccc3)cc(=O)c2c1 do in these assays?
STEP inh: -5; DNMT1 inh: 7; LMPTP block: 4; SUMO1 PPI mod: -3; Scp1 inh: -7

How did COc1cccc(OCc2ccc(Cn3nc(NC(=O)NCCc4ccc(OC)c(OC)c4)c4ccccc43)cc2)c1 do in these assays?
STEP inh: 3; DNMT1 inh: -13; LMPTP block: 3; SUMO1 PPI mod: 7

How did C=C/C(C)=C/C[C@H]1C(=C)CCC2[C@](C)(C(=O)O)CCC[C@@]21C (stereo partly specified) do in these assays?
STEP inh: -1; DNMT1 inh: 89*; LMPTP block: 2; SUMO1 PPI mod: 14; Scp1 inh: 12; DNMT1 inh conf: 2; Beacon interf: -7

Results for Cc1nn(-c2ccccc2)c(Cl)c1/C=N/Nc1ccc(S(=O)(=O)Nc2ccccc2C(=O)O)cc1[N+](=O)[O-] ?
STEP inh: 8; DNMT1 inh: 100*; LMPTP block: 43; SUMO1 PPI mod: 21; Scp1 inh: 0; Beacon interf DR: >99; DNMT1 inh conf: 82*; Beacon interf: -10

Results for CCOc1cc(/C=C(\C#N)C(=O)Nc2cccc(C(=O)O)c2)ccc1OCc1ccccc1Cl ?
STEP inh: 20; DNMT1 inh: 7; LMPTP block: 3; SUMO1 PPI mod: 30; Scp1 inh: 46

How did C#CCNC(=O)c1cc2c(Br)ccc(Br)c2nc1N do in these assays?
LMPTP block: 0; SUMO1 PPI mod: -14

How did COc1ccc(CCN2CC(C(=O)OCC(=O)Nc3c(C)nn(-c4ccccc4)c3C)CC2=O)cc1OC (stereo unspecified) do in these assays?
STEP inh: 1; DNMT1 inh: 86*; LMPTP block: 0; SUMO1 PPI mod: 6; Scp1 inh: 1; DNMT1 inh conf: 4; Beacon interf: 4

How did COc1ccc(OC)c(-n2c(SCC(=O)Nc3cccc(S(N)(=O)=O)c3)nc3ccccc3c2=O)c1 do in these assays?
STEP inh: 13; DNMT1 inh: 67*; LMPTP block: 1; SUMO1 PPI mod: 3; Scp1 inh: -4; DNMT1 inh conf: 2; Beacon interf: 2

Results for O=C(Nc1nnc(-c2ccccc2)s1)c1ccc(F)cc1 ?
STEP inh: -1; DNMT1 inh: 72*; LMPTP block: -1; SUMO1 PPI mod: -2; Scp1 inh: -2; DNMT1 inh conf: 2; Beacon interf: 1

Results for Cc1nc(C)c(C(=O)Nc2nc3c(C)cccc3s2)o1 ?
STEP inh: 7; DNMT1 inh: 79*; LMPTP block: 5; SUMO1 PPI mod: 17; Scp1 inh: 49; DNMT1 inh conf: 10; Beacon interf: 0

What do the screens show for `Cc1ccc(NC(=O)c2c(C(F)(F)F)nn(C)c2Cl)cc1C`?
STEP inh: 1; DNMT1 inh: 0; LMPTP block: 0; SUMO1 PPI mod: 2; Scp1 inh: -7

Source: PubChem BioAssay (Sanford-Burnham Center for Chemical Genomics)
